Laboratory results reported in ChEMBL document CHEMBL5380787, “Optimized M24B Aminopeptidase Inhibitors for CARD8 Inflammasome Activation” (J Med Chem, 2023).
pIC50: −log10 of the molar value. Active and inactive are the calls of the source. The rule behind the calls is not given here.

Legend:
MV4-11 [1] = assay: Cytotoxicity against CASP1 knockout human MV4-11 cells assessed as reduction in cell viability incubated for 24 hrs by celltiter-glo assay; type: functional, cell-based; conditions: MV4-11, 24 h
Summary of the method: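 MV4;11 cells (WT or CASP1−/−), grown in RPMI 1640 with 10% FBS at 37 °C, 5% CO2, plated 2000 cells/well, dosed by pintool across 100 μM to 15.2 nM in three-fold steps for 24 h. Viability by CellTiter-Glo luminescence after 2 min shaking and 10 min at 25 °C. IC50 as mean ± SEM of three biological replicates.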

MV4-11 [2] = assay: Induction of cell death in CASP1 knockout human MV4-11 cells assessed as increase in PI uptake at 6.25 uM incubated for 6 hrs by PI staining based fluorescence analysis; type: functional
Summary of the method: (§1)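 PI flux assay. 2 × 10^4 MV4;11 (WT, CARD8−/− or CASP1−/−) or OCI-AML2 cells in RPMI were given compound at 6.25 μM plus PI at 10 μM final. Fluorescence (Ex/Em 535/617 nm) was read every 5 min at 37 °C for 6 h, baseline-corrected to DMSO and normalized to the maximum response. n = 3.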

MV4-11 [3] = assay: Induction of cell death in CARD8 knockout human MV4-11 cells assessed as increase in PI uptake at 6.25 uM incubated for 6 hrs by PI staining based fluorescence analysis; type: functional; summary of the method: as §1
OCI-AML2 [4] = assay: Induction of cell death in human OCI-AML2 cells assessed as reduction in cell viability incubated for 24 hrs by celltiter-glo assay; type: functional, cell-based
Summary of the method: (§2)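 OCI-AML2 cells, WT or CARD8−/−, were grown in RPMI 1640 with 10% FBS and plated at 2000 cells/well. Compound was added over a range of concentrations for 24 h, and viability was then read by CellTiter-Glo luminescence. Means ± SEM, n = 3.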

OCI-AML2 [5] = assay: Induction of cell death in CARD8 knockout human OCI-AML2 cells assessed as reduction in cell viability incubated for 24 hrs by celltiter-glo assay; type: functional, cell-based; summary of the method: as §2
MV4-11 [6] = assay: Induction of pyroptosis in CARD8 knockout human MV4-11 cells assessed as LDH release at 20 uM incubated for 24 hrs; type: functional, cell-based
Summary of the method: (§3)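 Cells (MV4;11, OCI-AML2 or THP-1; WT or the knockout named) plated at 5 × 10^5 cells/well and exposed to 20 μM compound for 24 h. LDH in the supernatant was measured relative to a Triton X-100 lysis control. For immunoblots, cells were washed in PBS, sonicated, protein-normalized, run on SDS-PAGE and probed for GSDMD cleavage. n = 3.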

OCI-AML2 [7] = assay: Induction of pyroptosis in human OCI-AML2 cells assessed as LDH release at 20 uM incubated for 24 hrs; type: functional, cell-based; summary of the method: as §3
THP-1 [8] = assay: Induction of pyroptosis in human THP-1 cells assessed as LDH release at 20 uM incubated for 24 hrs; type: functional, cell-based; summary of the method: as §3
MV4-11 [9] = assay: Induction of pyroptosis in human MV4-11 cells assessed as GSDMD cleavage at 20 uM incubated for 24 hrs by immunoblot analysis; type: functional, cell-based; summary of the method: as §3
THP-1 [10] = assay: Induction of pyroptosis in CARD8 knockout human THP-1 cells assessed as GSDMD cleavage at 20 uM incubated for 24 hrs by immunoblot analysis; type: functional, cell-based; summary of the method: as §3
T-cell = assay: Induction of pyroptosis in human T cells expressing CARD8 assessed as GSDMD cleavage at 20 uM incubated for 24 hrs by immunoblot analysis; type: functional, cell-based
Summary of the method: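 Resting human primary T cells (>90% purity) were thawed and cultured in RPMI-1640 with 10% FBS and 30 U/mL IL-2. They were exposed to 20 μM compound for 24 h, lysed, and immunoblotted for GSDMD cleavage.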

BMDM = assay: Induction of pyroptosis in C57BL/6J mouse BMDM cells expressing NLRP1A and NLRP1B allele 2 assessed as LDH release at 20 uM incubated for 24 hrs; type: functional, cell-based
Summary of the method: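 Bone marrow cells from femurs and tibias of 7–12-week-old C57BL/6J mice were RBC-lysed and differentiated for 6 days at 37 °C in DMEM with 10% FBS and 15–20% L-cell medium, then replated. Cells were exposed to 20 μM compound for 24 h. Read-outs were LDH release against a lysis control and GSDMD immunoblot.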

THP-1 [11] = assay: Induction of pyroptosis in PEPD knockout human THP-1 cells assessed as LDH release at 20 uM incubated for 24 hrs; type: functional, cell-based; summary of the method: as §3
HEK-293T = assay: Induction of pyroptosis in human HEK293T cells expressing CASP1 and GSDMD cotransfected with dTAG-CARD8ZUC and CARD8 FIIND S297A assessed as destabilization of DPP9-CARD8 ternary complex by measuring GSDMD clevage at 20 uM incubated for 6 hrs in presence of dTAG13 by immunoblot analysis; type: functional, cell-based
MV4-11 [12] = assay: Cytotoxicity against human MV4-11 cells assessed as reduction in cell viability at 1 uM incubated for 24 hrs by celltiter-glo assay relative to control; type: functional
Summary of the method: (§4)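 Single-dose viability screen. MV4;11 or OCI-AML2 cells at 2000 cells/well were exposed to 1 μM compound for 24 h. Viability was read by CellTiter-Glo luminescence and expressed as percent inhibition. Values are means of three biological replicates.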

OCI-AML2 [13] = assay: Cytotoxicity against human OCI-AML2 cells assessed as reduction in cell viability at 1 uM incubated for 24 hrs by celltiter-glo assay relative to control; type: functional; summary of the method: as §4
[14] = biological target: T1, Xaa-Pro dipeptidase (Homo sapiens) (UniProt P12955); assay: Inhibition of recombinant human PEPD using Ala-Pro as substrate assessed as alanine release by measuring increase in fluorescense signal at 1 uM by fluorescence based analysis relative to control
T1 sequence (whole entry): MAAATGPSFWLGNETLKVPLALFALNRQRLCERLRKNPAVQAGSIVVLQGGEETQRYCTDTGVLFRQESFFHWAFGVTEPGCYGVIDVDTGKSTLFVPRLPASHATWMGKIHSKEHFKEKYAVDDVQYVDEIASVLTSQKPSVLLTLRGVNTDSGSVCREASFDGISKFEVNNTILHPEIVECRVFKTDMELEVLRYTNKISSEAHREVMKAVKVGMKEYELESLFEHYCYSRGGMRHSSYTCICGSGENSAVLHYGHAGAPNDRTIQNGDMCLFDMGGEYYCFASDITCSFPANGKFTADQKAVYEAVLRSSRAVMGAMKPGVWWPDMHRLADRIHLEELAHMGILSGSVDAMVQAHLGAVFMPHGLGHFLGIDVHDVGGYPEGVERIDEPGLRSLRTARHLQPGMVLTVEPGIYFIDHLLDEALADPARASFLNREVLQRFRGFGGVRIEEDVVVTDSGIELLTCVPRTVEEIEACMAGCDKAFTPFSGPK
Summary of the method: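 Recombinant human PEPD at 50 nM was incubated with Ala-Pro at 40 μM final and compound. Released alanine was detected by coupled alanine transaminase/pyruvate oxidase conversion to H2O2 and resorufin fluorescence (Ex/Em 535/587 nm) at 25 °C.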

THP-1 [15] = assay: Induction of pyroptosis in PEPD knockout human THP-1 cells assessed as GSDMD clevage at 20 uM incubated for 24 hrs by immunoblot analysis; type: functional, cell-based; summary of the method: as §3
THP-1 [16] = assay: Induction of pyroptosis in PEPD/XPNPEP1 knockout human THP-1 cells assessed as GSDMD clevage at 20 uM incubated for 24 hrs by immunoblot analysis; type: functional, cell-based; summary of the method: as §3

inhibition [14] [%]	Structure (SMILES)	pIC50 (MV4-11 [1])	Activity (MV4-11 [2])	Activity (MV4-11 [3])	Activity (OCI-AML2 [4])	Activity (OCI-AML2 [5])	Activity (MV4-11 [6])	Activity (OCI-AML2 [7])	Activity (THP-1 [8])	Activity (MV4-11 [9])	Activity (THP-1 [10])	Activity (T-cell)	Activity (BMDM)	Activity (THP-1 [11])	Activity (HEK-293T)	Activity (MV4-11 [12]) [%]	Activity (OCI-AML2 [13]) [%]	Activity (THP-1 [15])	Activity (THP-1 [16])
48	COC(=O)[C@@H]1CCCN1C(=O)[C@@H](O)[C@H](N)CC(C)C	< 4.00	inactive	inactive	Active	inactive	inactive	Active	Active	Active	inactive	Active	inactive	Active	Active	72	42	Active	inactive
60	COC(=O)[C@H](CC(C)C)NC(=O)[C@@H]1CCCN1C(=O)[C@@H](O)[C@H](N)CC(C)C	< 4.70	inactive	inactive	Active	inactive	inactive	Active	Active	Active	inactive	Active	inactive	Active	Active	45	37	Active	inactive
